The values that follow come from ChEMBL document CHEMBL1122162, “Carbocyclic analogue of 3-deazaadenosine: a novel antiviral agent using S-adenosylhomocysteine hydrolase as a pharmacological target” (1982).

The species entered for assay [1] is Mus musculus. Briefly: Effect in mouse infected with herpes simplex virus type-1; observed effects diminished with time. Format: functional, organism-based.
The species named for assay [2] is Mus musculus. Put plainly: Effect in mouse infected with vaccinia virus; observed effects seen. Format: functional, organism-based.
The species named for assay [3] is Mus musculus. Briefly: Minimum Inhibitory concentration of the drug required for 50% inhibition of herpes simplex virus type 1 (strain E-377) -induced cytopathogenic effects in infected cell cultures. Format: functional.
The species entered for assay [4] is Mus musculus. Put plainly: Minimum Inhibitory concentration of the drug required for 50% inhibition of vaccinia virus (strain Lederle chorioallantoic) -induced cytopathogenic effects in infected cell cultures. Format: functional.
The species named for assay [5] is Mus musculus. Briefly: In vitro antiviral activity against vaccinia virus (strain Lederle chorioallantoic) grown in mouse fibroblasts cells, clone L-929, expressed as VR. Format: functional, Fibroblast.
Assay [6] is filed under the species Rattus norvegicus. Put plainly: Percent inhibition of oncogenic transformation of HL-23 virus infected rat kidney cells (NRK 153C17) at 0 uM. Format: functional. Put shortly:
(§1)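 NRK 153 C1 7 rat kidney cells infected with HL-23 virus in the presence of compound at 0–4 μM. Foci were stained with Giemsa and counted per dish on day 5. % inhibition was derived from focus counts relative to the untreated dish.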

For assay [7], the species on record is Rattus norvegicus. Put plainly: Percent inhibition of oncogenic transformation of HL-23 virus infected rat kidney cells (NRK 153C17) at 0.25 uM. Format: functional. In short, it runs like this: as §1
The species entered for assay [8] is Rattus norvegicus. Put plainly: Percent inhibition of oncogenic transformation of HL-23 virus infected rat kidney cells (NRK 153C17) at 1 uM. Format: functional. Put shortly: as §1
Assay [9] is filed under the species Rattus norvegicus. Briefly: Percent inhibition of oncogenic transformation of HL-23 virus infected rat kidney cells (NRK 153C17) at 2 uM. Format: functional. Put shortly: as §1
The species named for assay [10] is Rattus norvegicus. Briefly: Percent inhibition of oncogenic transformation of HL-23 virus infected rat kidney cells (NRK 153C17) at 4 uM. Format: functional. In short, it runs like this: as §1
The species entered for assay [11] is Rattus norvegicus. Put plainly: Inhibition of oncogenic transformation expressed as %control cell number on day 3 in HL-23 virus infected rat kidney cells (NRK 153C17) at 0.25 uM. Format: functional. Put shortly: (§2)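 Normal rat kidney cells (NRK 153 C1 7) infected with HL-23 virus, a C-type virus isolated from human acute myelogenous leukemia cells, and exposed to compound at 0–4 μM. Cell number determined on day 3 and expressed as % of control.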

The species entered for assay [12] is Rattus norvegicus. Put plainly: Inhibition of oncogenic transformation expressed as %control cell number on day 3 in HL-23 virus infected rat kidney cells (NRK 153C17) at 0.5 uM. Format: functional. In short, it runs like this:
as §2

For assay [13], the species on record is Rattus norvegicus. Put plainly: Inhibition of oncogenic transformation expressed as %control cell number on day 3 in HL-23 virus infected rat kidney cells (NRK 153C17) at 1 uM. Format: functional. Put shortly:
as §2

For assay [14], the species on record is Rattus norvegicus. Put plainly: Inhibition of oncogenic transformation expressed as %control cell number on day 3 in HL-23 virus infected rat kidney cells (NRK 153C17) at 2 uM. Format: functional. In short, it runs like this:
as §2

The species entered for assay [15] is Rattus norvegicus. Put plainly: Inhibition of oncogenic transformation expressed as %control cell number on day 3 in HL-23 virus infected rat kidney cells (NRK 153C17) at 4 uM. Format: functional. In short, it runs like this:
as §2

The species named for assay [16] is Rattus norvegicus. Briefly: Inhibition of oncogenic transformation was assayed by infecting normal rat kidney cells (NRK 153C17) with HL-23 virus and counting the %control cell number on day 3 at a concentration of 0 uM. Format: functional. In short, it runs like this:
as §2

Assay [17] is filed under the species Rattus norvegicus. Put plainly: Inhibition of oncogenic transformation expressed as number of foci on day 5 in HL-23 virus infected rat kidney cells (NRK 153C17) at 0 uM. Format: functional. In short, it runs like this: as §1
The species named for assay [18] is Rattus norvegicus. Put plainly: Inhibition of oncogenic transformation expressed as number of foci on day 5 in HL-23 virus infected rat kidney cells (NRK 153C17) at 0.25 uM. Format: functional. In short, it runs like this: as §1
The species entered for assay [19] is Rattus norvegicus. Put plainly: Inhibition of oncogenic transformation expressed as number of foci on day 5 in HL-23 virus infected rat kidney cells (NRK 153C17) at 0.5 uM. Format: functional. In short, it runs like this:
as §1

For assay [20], the species on record is Rattus norvegicus. Briefly: Inhibition of oncogenic transformation expressed as number of foci on day 5 in HL-23 virus infected rat kidney cells (NRK 153C17) at 1 uM. Format: functional. In short, it runs like this: as §1
The species named for assay [21] is Rattus norvegicus. Put plainly: Inhibition of oncogenic transformation expressed as number of foci on day 5 in HL-23 virus infected rat kidney cells (NRK 153C17) at 2 uM. Format: functional. Put shortly:
as §1

The species named for assay [22] is Rattus norvegicus. Put plainly: Inhibition of oncogenic transformation expressed as number of foci on day 5 in HL-23 virus infected rat kidney cells (NRK 153C17) at 4 uM. Format: functional. In short, it runs like this:
as §1

Assay [23] is filed under the species Mus musculus. Put plainly: In vitro antiviral activity against herpes simplex virus type 1 (strain E-377) grown in mouse fibroblasts cells, clone L-929, expressed as virus rating (VR). Format: functional, Fibroblast.
The species entered for assay [24] is Rattus norvegicus. Briefly: Percent inhibition of oncogenic transformation of HL-23 virus infected rat kidney cells (NRK 153C17) at 0.5 uM. Format: functional. Put shortly:
as §1

Assay [25] is filed under the species Mus musculus. Put plainly: Effect in mouse infected with herpes simplex virus type-1; observed effects seen. Format: functional, organism-based.
The species named for assay [26] is Mus musculus. Put plainly: Minimum Inhibitory concentration of the drug required for 50% inhibition vaccinia virus (strain Lederle chorioallantoic)-induced cytopathogenic effects in infected cell cultures. Format: functional.
Assay [27] is filed under the species Mus musculus. Briefly: In vitro antiviral activity against herpes simplex virus type 1 (strain E-377) grown in mouse fibroblasts cells, clone L-929, expressed as virus ration (VR). Format: functional, Fibroblast.

Structures are written as SMILES. Values after ≈ are worked out from the molar mass of the structure shown. Active and inactive are the calls of the source. The calls are words filed in the database; no cut-off is given here.

Take `Nc1nccc2c1ncn2[C@@H]1C[C@H](CO)[C@@H](O)[C@H]1O` [3-DEAZAARISTEROMYCIN A]: the Activity result in the assay listed under Mus musculus [1] is “+ to +/-”; in the assay listed under Mus musculus [2], “observed effects seen”. The MIC was determined as 238 µg/mL (≈ 901 µM) in the assay filed under Mus musculus [3] and 1.9 µg/mL (≈ 7.19 µM) in the assay listed under Mus musculus [4]. In addition, the Virus rating in the assay filed under Mus musculus [5] stood at 2.8; in the assay filed under Mus musculus [23], 1.1. The compound also returned an Inhibition in the assay filed under Rattus norvegicus [6] of 0%. Also, in the assay filed under Rattus norvegicus [7], the inhibition at 0.25 µM turned out to be 44%. This compound also registered an inhibition at 1 µM in the assay filed under Rattus norvegicus [8] of 76%. This compound displayed an inhibition at 2 µM in the assay listed under Rattus norvegicus [9] of 92%. For the same compound, in the assay listed under Rattus norvegicus [10], the inhibition at 4 µM is 99%. The Control cell number stood at 100% in the assay listed under Rattus norvegicus [11]; 96% in the assay filed under Rattus norvegicus [12]; 81% in the assay filed under Rattus norvegicus [13]; 71% in the assay listed under Rattus norvegicus [14]; 53% in the assay listed under Rattus norvegicus [15]; 100% in the assay filed under Rattus norvegicus [16]. The “No. of foci per dish” value is on record as 115 in the assay filed under Rattus norvegicus [17]; 64 in the assay listed under Rattus norvegicus [18]; 65 in the assay filed under Rattus norvegicus [19]; 28 in the assay filed under Rattus norvegicus [20]; 9 in the assay listed under Rattus norvegicus [21]; 1 in the assay listed under Rattus norvegicus [22]. In addition, in the assay listed under Rattus norvegicus [24], at 0.5 µM the inhibition was 44%.

Regarding `Nc1ncnc2c1ncn2[C@@H]1O[C@H](CO)[C@@H](O)[C@@H]1O` [VIDARABINE], the result in the assay filed under Mus musculus [25] and in the assay listed under Mus musculus [2] was Active. The results for the MIC in the assay listed under Mus musculus [3] and in the assay listed under Mus musculus [26] were 2.1 µg/mL (≈ 7.86 µM) and 19.2 µg/mL (≈ 71.8 µM), respectively. Besides, the Virus rating turned out to be 1.2 in the assay listed under Mus musculus [5] and 3.2 in the assay listed under Mus musculus [23].

The compound `Nc1nccc2c1ncn2[C@@H]1O[C@H](CO)[C@@H](O)[C@H]1O` showed a Virus rating in the assay filed under Mus musculus [27] of 0.5.
